Data on one compound can be found in article PMC3263408 (International Journal of Nanomedicine, 2012).

Series [1] in a line: Solubility of curcumin in various vehicles. It is filed as physicochemical. Summed up: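 Excess test compound was shaken in 1 mL vehicle in a water bath at room temperature for 48 h. It was then centrifuged at 12,000 rpm for 10 min and passed through a 0.45 μm filter, and the supernatant was diluted in methanol. Quantified by HPLC: C18 column (5 μm, 4.6 × 250 mm) at room temperature, methanol:water (3.6% glacial acetic acid) 73:27 v/v, 1.0 mL/min, detection at 428 nm.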

In a further series the test system is Hela cells. Kind of series: MTT cytotoxicity assay. It counts as cell-based. The note with it: Homo sapiens, 24 h, read-out: IC50 (50% cell killing). The method, boiled down:
(§1)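 Cells were kept in folate-free RPMI 1640 with 10% FBS at 37°C and 5% CO2, then seeded at 5000/well and left to attach for 24 h. Test compound was given free (DMSO), in SMEDDS or in FSMEDDS, ±1 mM free folate, at 1, 5, 10, 20 and 40 μM for 24 h at 37°C. After three PBS washes, MTT was added for 4 h, formazan dissolved in DMSO, and OD read at 570 nm. Triplicates; IC50 from concentration–viability curves.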
For orientation: Formazan colour is commonly taken as a measure of viable cells.

For a further series, the system named is HT-29 cells. The series is described as follows: MTT cytotoxicity assay. It counts as cell-based. The note with it: Homo sapiens, HT-29, 24 h, read-out: IC50 (50% cell killing). The method, boiled down:
as §1

For series [2] the following is noted: cited from earlier work.

≈ marks a conversion by molar mass, not a printed value.

As for `COc1cc(/C=C/C(=O)CC(=O)/C=C/c2ccc(O)c(OC)c2)ccc1O` [curcumin], the solubility at 48 h in series [1] (Capryol 90 (oil), oil or lipid, thermodynamic from solid) was 9430 ± 800 µg/mL (≈ 25.6 mM); in series [1] (Cremophor EL (surfactant), organic solvent or mixture, thermodynamic from solid) it was 65800 ± 4800 µg/mL (≈ 179 mM); in series [1] (Emulsifier OP (surfactant), organic solvent or mixture, thermodynamic from solid), 5160 ± 1030 µg/mL (≈ 14 mM); in series [1] (Labrafil M1944CS (oil)), 3170 ± 130 µg/mL (≈ 8.61 mM); in series [1] (Labrasol (surfactant), organic solvent or mixture, thermodynamic from solid), 99300 ± 1730 µg/mL (≈ 270 mM); in series [1] (PEG 400 (cosurfactant), organic solvent or mixture, thermodynamic from solid), 159800 ± 480 µg/mL (≈ 434 mM). Further, the solubility at 48 h was 4860 ± 1150 µg/mL (≈ 13.2 mM) in series [1] (Tween 80 (surfactant), organic solvent or mixture, thermodynamic from solid); 1560 ± 470 µg/mL (≈ 4.23 mM) in series [1] (castor oil (oil), oil or lipid, thermodynamic from solid); 5980 ± 630 µg/mL (≈ 16.2 mM) in series [1] (ethanol (cosurfactant), organic solvent or mixture, thermodynamic from solid); 1040 ± 20 µg/mL (≈ 2.82 mM) in series [1] (ethyl oleate (oil), oil or lipid, thermodynamic from solid); 510 ± 50 µg/mL (≈ 1.38 mM) in series [1] (isopropyl myristate (oil), oil or lipid, thermodynamic from solid). The IC50 came out at 30.4 ± 1.71 µM in the series with Hela cells and 25.6 ± 2.23 µM in the series with HT-29 cells. In series [2], the “Solubility of curcumin in the aqueous medium” value was “about 11 ng/g”.

One may read the solubility as how much of the substance goes into solution per volume. The IC50 is the concentration needed to halve the response being measured.
